{
  "source": "paper PMC2695835",
  "about": "(Bioorganic & medicinal chemistry, 2009)",
  "note": "Where “and” joins values, the source holds several entries; their conditions need not be identical. Equal values may be shown once.",
  "data": [
    {"molecular_target": "T1, GVIA iPLA2 (Homo sapiens, UniProt O60733)", "T1 sequence (O60733 1-806)": "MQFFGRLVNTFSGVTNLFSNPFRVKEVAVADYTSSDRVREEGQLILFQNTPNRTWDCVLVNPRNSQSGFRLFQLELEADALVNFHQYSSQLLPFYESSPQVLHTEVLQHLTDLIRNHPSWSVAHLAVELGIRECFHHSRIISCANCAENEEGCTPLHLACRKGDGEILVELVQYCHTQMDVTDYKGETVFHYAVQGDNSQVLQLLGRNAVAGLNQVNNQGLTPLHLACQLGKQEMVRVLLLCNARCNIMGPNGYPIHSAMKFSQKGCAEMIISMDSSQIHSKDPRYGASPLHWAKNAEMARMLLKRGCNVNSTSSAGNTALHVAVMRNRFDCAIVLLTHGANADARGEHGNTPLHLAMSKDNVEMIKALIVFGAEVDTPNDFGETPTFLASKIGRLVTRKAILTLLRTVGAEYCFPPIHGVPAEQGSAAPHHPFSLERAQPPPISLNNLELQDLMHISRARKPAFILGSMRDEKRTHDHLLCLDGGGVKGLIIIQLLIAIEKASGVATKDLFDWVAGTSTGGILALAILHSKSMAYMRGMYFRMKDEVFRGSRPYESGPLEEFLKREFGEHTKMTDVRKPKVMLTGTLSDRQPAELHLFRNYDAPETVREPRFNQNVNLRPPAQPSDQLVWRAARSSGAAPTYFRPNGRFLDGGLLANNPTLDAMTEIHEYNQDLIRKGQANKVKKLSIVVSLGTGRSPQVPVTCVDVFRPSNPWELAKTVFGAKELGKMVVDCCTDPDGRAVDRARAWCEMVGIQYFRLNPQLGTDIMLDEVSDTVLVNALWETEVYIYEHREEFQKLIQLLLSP", "test": "In vitro GVIA iPLA2 inhibition, mixed micellar modified Dole assay", "format": "biochemical", "conditions": "mole fraction of inhibitor in total substrate interface required to inhibit the enzyme by 50%; mixed micelles", "in_short": "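Human GVIA iPLA2 on Triton X-100 mixed micelles, either 400 μM Triton X-100/99 μM DPPC/1.5 μM 14C-DPPC in 200 mM HEPES pH 7.0, 1 mM ATP, 2 mM DTT, 0.1 mg/ml BSA, or 400 μM Triton/98.3 μM PAPC/1.7 μM 14C-PAPC in 100 mM HEPES pH 7.5, 2 mM ATP, 4 mM DTT. XI(50) obtained when screening inhibition exceeded 90%: 7 points (typically 0.005–0.091 mole fraction), linear or one-site hyperbola (BMAX = 100) fit.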", "values": [
      {"compound": "CCCCCCCCCCCCCCC(=O)C(=O)N[C@@H](CCCC)COCC(=O)OCC", "note": "[Compound 13, (S)-Ethyl 2-(2-(2-oxohexadecanamido)hexyloxy)acetate]", "GVIA iPLA2 XI(50)": "0.017 mole fraction and 0.017 ± 0.002 mole fraction"},
      {"compound": "CCCCCCCCCCCCCCC(=O)C(=O)N[C@@H](CCCC)C(=O)NCC(=O)OC", "note": "[Compound 4a, (S)-Methyl 2-(2-(2-oxohexadecanamido)hexanamido)acetate]", "GVIA iPLA2 XI(50)": "0.045 ± 0.018 mole fraction"},
      {"compound": "CCCCCCCCCCCCCCC(=O)C(=O)N[C@@H](CCCC)C(=O)NCC(=O)OC(C)(C)C", "note": "[Compound 8a, (S)-tert-Butyl 2-(2-(2-oxohexadecanamido)hexanamido)acetate]", "GVIA iPLA2 XI(50)": "0.011 mole fraction and 0.011 ± 0.001 mole fraction"},
      {"compound": "CCCCCCCCCCCCCCC(=O)C(=O)N[C@@H](CCCC)C(=O)NCC(=O)OCC", "note": "[Compound 4c, (S)-Ethyl 2-(2-(2-oxohexadecanamido)hexanamido)acetate]", "GVIA iPLA2 XI(50)": "0.020 mole fraction and 0.020 ± 0.002 mole fraction"},
      {"compound": "CCCCCCCCCCCCCCC(=O)C(=O)N[C@H](C(=O)NCC(=O)OC(C)(C)C)C(C)C", "note": "[Compound 8b, (S)-tert-Butyl 2-(3-methyl-2-(2-oxohexadecanamido)butanamido)acetate]", "GVIA iPLA2 XI(50)": "0.044 ± 0.025 mole fraction"}
    ]}
  ]
}
